From PubChem BioAssay
Insulin prom up = MIN6 insulin promoter up-regulation. MIN6 insulin promoter-GFP reporter, high-content imaging; stronger effect = higher value. z-score at 5 µM. 190,000 compounds, 0.3% hits;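 active = z-score above 3 at 5 µM with at least 500 cells counted in the well; inconclusive = wells under 500 cells, flagged as cytotoxic or low count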
HSV replic up = HSV replication enhancement. AID 1956. maximum fold increase. HSV replication augmentation in cells, fold increase. 220,000 compounds, 0.005% hits; in the data active = maximum fold increase above about 1.5; inconclusive = no clear call, values can overlap the other calls; tested in PC3 cells
INS promoter inh = TRM-6 insulin promoter activity inhibition | TRM-6 cells (human fetal islet line), insulin promoter-eGFP reporter, imaging; reporter expression induced with tamoxifen | 130,000 compounds, 0.9% hits | inhibition, % at 2 µM;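 active = inhibition above the mean plus 3 SD, with well images judged a real hit on visual review, cut at about 60% in these data, passing the limit was not always enough; inconclusive = inhibition over the cutoff but images rejected on review; inactive = inhibition not above the cutoff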
Autophagy mod = alters autophagy in cells. AID 463193. MEF GFP-LC3 puncta imaging; test concentration mostly 10 µM. 190,000 compounds, 0.98% hits. calls only at 10 µM (by protocol);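 active = percentage of spot-positive cells more than 3 SD above its plate mean, without a fluorescence outlier flag or 80% toxicity; inconclusive = no clear call, values can overlap the other calls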;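 note: spot-positive cell cutoff set from DMSO-treated cells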
Dynein cargo inh = blocks dynein driven cargo transport along microtubules; 3617.4 mouse cells, GR-EGFP nuclear translocation imaging; test concentration mostly 20 µM; stimulated with dexamethasone, 1 µM; stronger effect = lower value; z-score, hits read low; 220,000 compounds, 0.47% hits; AID 1381;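 active = plate z-score of nuclear minus cytoplasmic receptor signal below a set negative limit, without overly bright fluorescence or cell loss, cut at about -3.5 in these data, passing the limit was not always enough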;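 note: z-score of nuclear minus cytoplasmic ring GR-EGFP intensity difference per well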
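Buffer or medium: tet-free, stripped-serum medium; reagent: dexamethasone at 1.0 µM final, 30 min; incubation: 48 h induction, 1 h compound, 30 min dex at 37 °C; measured by: formaldehyde fixation, Hoechst nuclear stain, 10x automated fluorescence imaging; read-out: nuclear-to-cytoplasmic GR-EGFP distribution per well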
Furin inh = human furin inhibition; P09958; purified furin, fluorogenic substrate cleavage; 220,000 compounds, 0.061% hits; inhibition, % at 20 µM or 30 µM; AID 463115; in the data active = inhibition above about 25%
Target sequence (P09958 108-714 limits assumed): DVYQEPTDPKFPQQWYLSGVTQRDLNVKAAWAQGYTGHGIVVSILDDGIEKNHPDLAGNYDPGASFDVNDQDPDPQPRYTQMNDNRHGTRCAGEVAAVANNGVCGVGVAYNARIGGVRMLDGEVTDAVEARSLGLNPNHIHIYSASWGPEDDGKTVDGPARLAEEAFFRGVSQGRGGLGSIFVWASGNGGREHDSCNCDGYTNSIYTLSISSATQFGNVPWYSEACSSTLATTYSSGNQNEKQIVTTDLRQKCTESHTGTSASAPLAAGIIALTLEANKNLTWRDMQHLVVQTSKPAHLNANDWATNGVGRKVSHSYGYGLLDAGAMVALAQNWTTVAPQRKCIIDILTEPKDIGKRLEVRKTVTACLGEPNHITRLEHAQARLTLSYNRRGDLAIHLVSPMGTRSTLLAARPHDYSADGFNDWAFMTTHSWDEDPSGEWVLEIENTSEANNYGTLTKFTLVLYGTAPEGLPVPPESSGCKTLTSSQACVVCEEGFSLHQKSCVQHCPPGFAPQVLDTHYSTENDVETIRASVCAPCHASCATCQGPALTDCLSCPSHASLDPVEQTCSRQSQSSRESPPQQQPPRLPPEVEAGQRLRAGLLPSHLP
Numbers without * were called inactive; i = inactive; ? = inconclusive; nt = not tested or not shown; + = active, no number. This is a sample that favours compounds with a hit; in the whole collection about 2% have one here.

SMILES	Insulin prom up	HSV replic up	INS promoter inh	Autophagy mod	Dynein cargo inh	Furin inh
CCN(CC)c1ccc(/C=C(\C#N)c2nc(-c3cccs3)c(NC(C)=O)s2)cc1	17*	?	nt	+	-0.49	-2
CCOC(=O)CNNC(=O)Nc1ccc(Cl)c(Cl)c1	0.08	nt	75*	i	0.087	-4
O=S(=O)(O)c1nc2ccccc2n1Cc1cccc2ccccc12	0.88	i	nt	nt	1.2	-10
N#Cc1ccc(CSc2nnc(Cc3cccs3)n2Cc2ccco2)cc1	nt	i	-121	+	0.37	-5
COc1cc(-c2nnc3n2N=C(c2ccccc2)CS3)cc(OC)c1OC	-1.1	i	nt	+	0.14	-26
CC(C)NCc1nnc(-c2ccccc2Cl)o1	-0.73	i	47	i	1.7	1
Cc1cc(C)n2c(=O)c3ccc(Cl)cc3nc2c1C#N	0.73	i	-83	i	0.5	-16
Cc1ccc(S(=O)(=O)c2c(C)nn(C(C)(C)C)c2OC(=O)C2CCCC2)cc1	-0.07	i	82*	i	-0.56	0
CN(C)S(=O)(=O)c1ccc(C(=O)NCCSc2ccccc2)cc1	2.3	i	-23	i	-0.48	-5
COc1ccc2cc3c(N)nn(C(=O)Cc4ccccc4OC)c3nc2c1	-1.3	i	nt	i	0.92	2
COc1cc(C(=O)Nc2ccccc2C2COC(=O)C2=N)cc(OC)c1OC (stereo not given)	-0.08	i	5	+	0.6	2
COc1ccc(C2C(C(C)=O)=C(C)N=c3s/c(=C/c4ccc5c(c4)OCO5)c(=O)n32)cc1 (stereo not given)	0.92	nt	-46	i	-1.7	-21
COc1ccc(CN(CC2CCC(C(=O)O)CC2)C(=S)Nc2ccccc2OC)cc1 (stereo not given)	-0.72	i	nt	i	0.26	-6
O=C(N/N=C1/SCC(=O)N1Cc1ccco1)c1ccccc1F	-0.04	i	nt	i	-0.54	-24
Cc1cccc(NC(=O)C2c3ccccc3Oc3ccccc32)n1	nt	i	7	i	-0.34	-28
Cc1cccc(N2CCN(C(=O)C(C)C)CC2)c1C	0.12	i	79*	i	1.7	-13
COc1ccc(-c2cc(C(F)(F)F)n3nc(C(=O)Nc4c(C)n(C)n(-c5ccccc5)c4=O)cc3n2)cc1	0.35	i	27	i	-0.26	0
COc1ccc2nc(N3C(=O)/C(=C/c4ccccc4)NC3=S)sc2c1	0.42	?	4	+	-0.29	8
NC(=O)c1nc(-c2ccco2)nc2c1[nH]c(=O)n2-c1ccc(Cl)c(Cl)c1	nt	i	nt	nt	-0.2	-18
CCOc1cc(NC(=O)c2ccco2)c(OCC)cc1NC(=O)COc1ccccc1C	nt	i	-71	+	-0.62	-29
COC(=O)c1ccccc1SC(CC(=O)c1ccccc1)c1ccc(F)cc1 (stereo not given)	-0.43	i	nt	nt	-0.099	-19
COC(=O)c1cc2c(C)nn(-c3ccccc3)c2s1	-1.4	i	37	i	1.3	-16
C/C(CC1CC2=C(CC1(C)C)C(C)(C)CCC2)=N\NC(N)=S (stereo not given)	-0.88	i	-35	+	0.65	-11
CN(C)C(=O)C(=O)c1cccn1-c1cccc(Cl)c1C#N	-0.15	i	nt	i	1.1	-12
Cc1cccn2cc(CCNC(=O)Cc3cccs3)nc12	0.28	i	nt	nt	-0.37	-21
SMILES	Insulin prom up	HSV replic up	INS promoter inh	Autophagy mod	Dynein cargo inh	Furin inh
COc1ccc(NC(=O)c2[nH]c(C)c(C(C)=O)c2C)cc1Cl	3.8*	i	3	i	-0.33	-15
COC(=O)C1=C(C)N(C)C(=O)NC1c1ccccc1 (stereo not given)	-0.63	i	0	i	2.2	-15
CCN1CCN(C(=O)CCc2nnc(CCCCc3ccccc3)o2)[C@@H](C)C1=O	-0.4	i	nt	i	-0.77	-14
CN(C)c1ccc(/C=N/NC(=O)CN(c2ccccc2Cl)S(C)(=O)=O)cc1Br	3.6*	i	-66	i	-0.81	-10
O=[N+]([O-])c1ccc(N2CCN(c3ccc(Cl)nn3)CC2)c(Cl)c1	-0.8	i	20	i	1.3	-29
CC(=O)N(c1ccccc1C)C1CCCC1	-0.08	i	-30	i	-0.87	-19
c1ccc(NCc2nc(-c3ccccc3)no2)cc1	0.9	i	80*	i	-0.59	-10
Cc1ccc(NC(=O)C(=O)NCc2ccncc2)cc1	0.61	i	-31	i	-0.06	-18
Cn1c(-c2ccc([N+](=O)[O-])cc2)nc2ccccc21	0.23	i	nt	i	0.78	0
O=C(CCN1C(=O)c2cccc3cccc(c23)C1=O)Nc1ccon1	nt	i	nt	i	-0.44	-26
CCNS(=O)(=O)c1ccc(CCC(N)=O)cc1	-0.16	i	nt	i	1.1	-20
O=[N+]([O-])c1cc(CN(CCO)CCO)ccc1O	0.04	i	nt	nt	0.88	6
COc1ccc(Nc2nc(N)nc(CSc3nncn3C)n2)cc1	0.44	i	77*	i	0.62	-6
COC(=O)c1cn(NC(=O)C2CCCO2)c(=O)c2ccccc12 (stereo not given)	0.46	i	-3	+	1.5	-5
Cn1c(=O)n(-c2ccc(Cl)cc2)c(=O)c2c3c(sc21)COC(C)(C)C3	-0.21	i	30	i	1.4	-8
O=C1CCCC(O)=C1C=Nc1cccc(C(F)(F)F)c1	0.23	i	-55	i	-1.7	26*
COc1ccc(C(=O)Oc2ccc(C(=S)N3CCOCC3)cc2)cc1	-0.19	i	nt	+	2.5	-4
O=C1S/C(=C\c2ccc(N3CCOCC3)o2)C(=O)N1c1ccccc1	nt	i	nt	+	-1.4	-9
NC(=O)c1ccc(N=Cc2ccc([N+](=O)[O-])s2)cc1	0.11	i	-55	i	-4*	-9
CCC1(CC)NC(=O)NC1=O	-0.4	i	91*	i	-0.17	-18
O=C(Nc1cc(S(=O)(=O)N2CCCCC2)ccc1Cl)c1ccccc1NS(=O)(=O)c1ccc(F)cc1	-2	i	i	+	0.55	-12
CCOC(=O)C(C)Oc1c(C(=O)OC)sc2ncccc12 (stereo not given)	0.25	i	38	i	-0.47	-13
CCn1cc(C2=NC(C)CO2)c2ccccc21 (stereo not given)	nt	i	84*	i	-0.42	-22
CC(C)OC(=O)/C(=C\c1cccnc1)NC(=O)c1ccccc1	-0.08	i	nt	+	-0.35	-16
COC(=O)c1ccc(-n2c(C)nc(=O)c(-c3ccccc3)c2C)cc1	0.66	i	72*	i	-0.29	-7
CC(=O)Nc1ccc(NC(=O)c2cccc3c2-c2ccccc2C3=O)cc1	0.06	i	75*	i	1.2	-4
Cc1cc(C)c2cc3c(N)c(C(=O)Nc4c(C)[nH]c(=O)[nH]c4=O)sc3nc2c1	0.56	i	34	+	-0.87	-16
